Results published in PMC9476207 (ACS Omega, 2022).

How the values were obtained:
Assay in all cases: NCI-60 single-dose antiproliferative screen
Assay type in all cases: cell-based
CAKI-1 = conditions: Homo sapiens, CAKI-1, 48 h, read-out: growth percent
Procedure, shortened: (§1)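 NCI-60 protocol. Lines were grown in RPMI 1640 with 5% FBS and 2 mM L-glutamine, plated and incubated 24 h at 37 °C; time-zero plates were TCA-fixed. The test compound was dissolved in DMSO, diluted in medium with 50 μg/mL gentamicin and given once at a final 10^-5 M (DMSO control) for 48 h. Cells were fixed with cold TCA (1 h, 4 °C) and stained with 0.4% SRB in 1% acetic acid for 10 min. Dye was dissolved in 10 mM Trizma base and read at 515 nm. Growth percent was calculated from time-zero, test and control ODs.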

SW-620 = conditions: Homo sapiens, SW-620, 48 h, read-out: growth percent
Procedure, shortened: (§2)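 Cells grown in RPMI 1640 with 5% FBS and 2 mM L-glutamine, plated and held 24 h at 37 °C; time-zero plates TCA-fixed. DMSO stocks were diluted in gentamicin-containing medium to a final 10^-5 M, with a DMSO-only control. Exposure 48 h, 5% CO2. Adherent cells TCA-fixed 1 h at 4 °C, stained with 0.4% SRB, solubilised in 10 mM Trizma base, read at 515 nm. Growth percent derived from ODtzero, ODtest and ODctrl.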

COLO205 = conditions: Homo sapiens, COLO 205, 48 h, read-out: growth percent
Procedure, shortened: as §1

DU-145 = conditions: Homo sapiens, DU-145, 48 h, read-out: growth percent
Procedure, shortened: as §1

NCI-H226 = conditions: Homo sapiens, NCI-H226, 48 h, read-out: growth percent
Procedure, shortened: as §1

UO-31 = conditions: Homo sapiens, UO-31, 48 h, read-out: growth percent
Procedure, shortened: as §2

OVCAR-8 = conditions: Homo sapiens, OVCAR-8, 48 h, read-out: growth percent
Procedure, shortened: as §1

CCRF-CEM = conditions: Homo sapiens, 48 h, read-out: growth percent
Procedure, shortened: as §1

SK-MEL-2 = conditions: Homo sapiens, SK-MEL-2, 48 h, read-out: growth percent
Procedure, shortened: as §2

OVCAR-3 = conditions: Homo sapiens, OVCAR-3, 48 h, read-out: growth percent
Procedure, shortened: as §1

NCI-H322M = conditions: Homo sapiens, 48 h, read-out: growth percent
Procedure, shortened: as §1

U251 = conditions: Homo sapiens, U-251, 48 h, read-out: growth percent
Procedure, shortened: as §2

RPMI-8226 = conditions: Homo sapiens, RPMI-8226, 48 h, read-out: growth percent
Procedure, shortened: as §1

HOP-92 = conditions: Homo sapiens, HOP-92, 48 h, read-out: growth percent
Procedure, shortened: as §1

SF-268 = conditions: Homo sapiens, SF-268, 48 h, read-out: growth percent
Procedure, shortened: as §1

UACC-62 = conditions: Homo sapiens, UACC-62, 48 h, read-out: growth percent
Procedure, shortened: as §2

SN12C = conditions: Homo sapiens, 48 h, read-out: growth percent
Procedure, shortened: as §2

IGROV1 = conditions: Homo sapiens, IGROV-1, 48 h, read-out: growth percent
Procedure, shortened: as §1

TK-10 = conditions: Homo sapiens, TK-10, 48 h, read-out: growth percent
Procedure, shortened: as §2

KM12 = conditions: Homo sapiens, KM12, 48 h, read-out: growth percent
Procedure, shortened: as §1

BT-549 = conditions: Homo sapiens, BT-549, 48 h, read-out: growth percent
Procedure, shortened: as §1

MDA-MB-435 = conditions: Homo sapiens, MDA-MB-435, 48 h, read-out: growth percent
Procedure, shortened: as §1

RXF 393 = conditions: Homo sapiens, RXF 393, 48 h, read-out: growth percent
Procedure, shortened: as §1

SK-MEL-5 = conditions: Homo sapiens, SK-MEL-5, 48 h, read-out: growth percent
Procedure, shortened: as §2

NCI-H23 = conditions: Homo sapiens, NCI-H23, 48 h, read-out: growth percent
Procedure, shortened: as §1

HCT-15 = conditions: Homo sapiens, HCT-15, 48 h, read-out: growth percent
Procedure, shortened: as §1

UACC-257 = conditions: Homo sapiens, UACC-257, 48 h, read-out: growth percent
Procedure, shortened: as §2

SF-539 = conditions: Homo sapiens, SF-539, 48 h, read-out: growth percent
Procedure, shortened: as §2

SNB-75 = conditions: Homo sapiens, SNB-75, 48 h, read-out: growth percent
Procedure, shortened: as §2

MCF-7 = conditions: Homo sapiens, MCF7, 48 h, read-out: growth percent
Procedure, shortened: as §1

OVCAR-4 = conditions: Homo sapiens, OVCAR-4, 48 h, read-out: growth percent
Procedure, shortened: as §1

M14 = conditions: Homo sapiens, M14, 48 h, read-out: growth percent
Procedure, shortened: as §1

LOX IMVI = conditions: Homo sapiens, 48 h, read-out: growth percent
Procedure, shortened: as §1

NCI-H460 = conditions: Homo sapiens, NCI-H460, 48 h, read-out: growth percent
Procedure, shortened: as §1

HT29 = conditions: Homo sapiens, HT-29, 48 h, read-out: growth percent
Procedure, shortened: as §1

Row | SMILES | activity at 10 µM (CAKI-1) [%] | activity at 10 µM (SW-620) [%] | activity at 10 µM (COLO205) [%] | activity at 10 µM (DU-145) [%] | activity at 10 µM (NCI-H226) [%] | activity at 10 µM (UO-31) [%] | activity at 10 µM (OVCAR-8) [%] | activity at 10 µM (CCRF-CEM) [%] | activity at 10 µM (SK-MEL-2) [%] | activity at 10 µM (OVCAR-3) [%] | activity at 10 µM (NCI-H322M) [%] | activity at 10 µM (U251) [%] | activity at 10 µM (RPMI-8226) [%] | activity at 10 µM (HOP-92) [%] | activity at 10 µM (SF-268) [%] | activity at 10 µM (UACC-62) [%] | activity at 10 µM (SN12C) [%] | activity at 10 µM (IGROV1) [%] | activity at 10 µM (TK-10) [%] | activity at 10 µM (KM12) [%] | other results
1 | CCc1ccc(-n2cc(COc3ccc(CNC(=O)CCCC/C=C/C(C)C)cc3OC)nn2)cc1 [14o, (E)-N-(4-((1-(4-Ethylphenyl)-1H-1,2,3-triazol-4-yl)methoxy)-3-methoxybenzyl)-8-methylnon-6-enamide] | 77.4 | 103 | 121 | 93.8 | 76.7 | 93.9 | 91.1 | 86.8 | 95.2 | 101 | 90.5 | 89.4 | 74 | 86.5 | 93 | 71.4 | 98.5 | 102 | 87.4 | 100 | activity at 10 µM (BT-549): 99.1%; activity at 10 µM (MDA-MB-435): 107%; activity at 10 µM (RXF 393): 101%; activity at 10 µM (SK-MEL-5): 84%; activity at 10 µM (NCI-H23): 89.5%; activity at 10 µM (HCT-15): 94.4%; activity at 10 µM (UACC-257): 86.4%; activity at 10 µM (SF-539): 104%; activity at 10 µM (SNB-75): 92.6%; activity at 10 µM (MCF-7): 102%; activity at 10 µM (OVCAR-4): 89%; activity at 10 µM (M14): 99.8%; activity at 10 µM (LOX IMVI): 89.3%; activity at 10 µM (NCI-H460): 103%; activity at 10 µM (HT29): 109%
2 | COc1cc(CNC(=O)CCCC/C=C/C(C)C)ccc1OCc1cn(-c2cccc(Cl)c2)nn1 [14b, (E)-N-(4-((1-(3-Chlorophenyl)-1H-1,2,3-triazol-4-yl)methoxy)-3-methoxybenzyl)-8-methylnon-6-enamide] | 79.6 | 92.8 | 102 | 95.9 | 86.5 | 72.2 | 57.2 | 87.3 | 86.7 | 84.4 | 86.2 | 69.1 | 86.3 | 62.4 | 82.5 | 75 | 84.2 | 79.9 | 106 | 98.6 | activity at 10 µM (BT-549): 99.3%; activity at 10 µM (MDA-MB-435): 98.6%; activity at 10 µM (RXF 393): 91%; activity at 10 µM (SK-MEL-5): 91.2%; activity at 10 µM (NCI-H23): 87.2%; activity at 10 µM (HCT-15): 91.3%; activity at 10 µM (UACC-257): 90.1%; activity at 10 µM (SF-539): 82%; activity at 10 µM (SNB-75): 75.8%; activity at 10 µM (MCF-7): 86.9%; activity at 10 µM (OVCAR-4): 67.2%; activity at 10 µM (M14): 94.1%; activity at 10 µM (LOX IMVI): 89.4%; activity at 10 µM (NCI-H460): 84.1%; activity at 10 µM (HT29): 99.2%
